For data set [1], the system named is Candida albicans. The data set is described as follows: Antifungal activity against Candida albicans ATCC 14053 at 198.1 uM after 48 hrs by CLSI method. It is filed as functional, organism-based.
The subject of data set [2] is Candida albicans. The experiment in a line: Antifungal activity against Candida albicans ATCC 60193 at 198.1 uM after 48 hrs by CLSI method. It is filed as functional, organism-based. The gist of the method: (§1)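 Candida inocula came from 24–72-h SD agar colonies suspended in saline. They were diluted by OD630 standard curve into RPMI 1640 (0.2% dextrose, 0.03% glutamine, 0.165 M MOPS, pH 7.0) to 1.5 × 10³ CFU/ml. Compounds were run as 11 twofold dilutions in 20% DMSO-saline, in duplicate, at 35°C for 48 h, with OD530 read before and after. Percent growth at the top concentration, IC50, MIC, and MFC (SD agar plating) were derived.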

The test system of data set [3] is Candida albicans. The data set is described as follows: Antifungal activity against Candida albicans ATCC 200955 at 198.1 uM after 48 hrs by CLSI method. The data set is classed as functional, organism-based. The gist of the method: as §1
Data set [4] has as its system Nakaseomyces glabratus. The data set is described as follows: Antifungal activity against Candida glabrata ATCC 90030 at 198.1 uM after 48 hrs by CLSI method. The data set is classed as functional, organism-based. A digest of the protocol: as §1
Data set [5] has as its system Candida parapsilosis. The experiment in a line: Antifungal activity against Candida parapsilosis ATCC 22019 at 198.1 uM after 48 hrs by CLSI method. The data set is classed as functional, organism-based. A digest of the protocol:
(§2)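 Yeast suspensions made from 3-5 colonies off 24-72 h SD agar plates in saline. They were diluted by OD630 standard curve in RPMI 1640 (0.2% dextrose, 0.03% glutamine, 0.165 M MOPS, pH 7.0) to 1.5 × 10³ CFU/ml. Twofold dilutions (11 concentrations, 20% DMSO-saline) run in duplicate. OD530 read before and after 35°C, 48 h. Line values are top test concentrations; no-growth endpoints give MIC/MFC.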

Data set [6] has as its system Candida albicans. The experiment in a line: Antifungal activity against Candida albicans ATCC 90028 at 9.4 uM after 48 hrs by CLSI method. The data set is classed as functional, organism-based. A digest of the protocol:
(§3)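 Candida in CLSI broth microdilution. Saline colony suspension set to 1.5 × 10³ CFU/ml (final) in MOPS-buffered RPMI 1640, pH 7.0. Test agent given as twofold serial dilutions in 20% DMSO-saline, duplicate wells. 35°C for 48 h. Growth read as OD530 before and after incubation. Percent inhibition scored at the highest test concentration.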

The test system of data set [7] is Candida albicans. The experiment in a line: Antifungal activity against Candida albicans ATCC 200955 at 9.4 uM after 48 hrs by CLSI method. It is filed as functional, organism-based. The gist of the method: as §3
Data set [8] has as its system Nakaseomyces glabratus. The data set is described as follows: Antifungal activity against Candida glabrata ATCC 90030 at 9.4 uM after 48 hrs by CLSI method. The data set is classed as functional, organism-based. The gist of the method:
as §3

The subject of data set [9] is Pichia kudriavzevii. The experiment in a line: Antifungal activity against Candida krusei ATCC 6258 at 9.4 uM after 48 hrs by CLSI method. The data set is classed as functional, organism-based. A digest of the protocol:
as §3

Data set [10] relates to Candida parapsilosis. The experiment in a line: Antifungal activity against Candida parapsilosis ATCC 22019 at 9.4 uM after 48 hrs by CLSI method. The data set is classed as functional, organism-based. A digest of the protocol:
as §3

Data set [11] relates to Aspergillus fumigatus. The data set is described as follows: Antifungal activity against Aspergillus fumigatus ATCC 204305 at 9.4 uM after 48 hrs by CLSI method. It is filed as functional, organism-based. A digest of the protocol: (§4)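 Aspergillus growth on 1–6-week potato dextrose slants scraped and Miracloth-filtered. Inoculum sized by OD630 curve to 2.7 × 10⁴ CFU/ml (final) in 5% Alamar blue-RPMI 1640 (MOPS, pH 7.0). Duplicate twofold dilutions from 20% DMSO-saline. 35°C for 48 h. Fluorescence 544/590 nm read before and after. Percent inhibition taken at the highest test concentration.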

The test system of data set [12] is Aspergillus flavus. The experiment in a line: Antifungal activity against Aspergillus flavus ATCC 204304 at 9.4 uM after 48 hrs by CLSI method. The data set is classed as functional, organism-based. A digest of the protocol: as §4
In another data set the test system is Aspergillus niger. The experiment in a line: Antifungal activity against Aspergillus niger ATCC 16404 at 9.4 uM after 48 hrs by CLSI method. It is filed as functional, organism-based. A digest of the protocol:
as §4

The subject of data set [13] is Candida albicans. The data set is described as follows: Antifungal activity against Candida albicans ATCC 14053 at 9.4 uM after 48 hrs by CLSI method. It is filed as functional, organism-based. A digest of the protocol: as §3
Data set [14] relates to Candida albicans. The data set is described as follows: Antifungal activity against Candida albicans ATCC 60193 at 9.4 uM after 48 hrs by CLSI method. The data set is classed as functional, organism-based. The gist of the method:
as §3

Data set [15] has as its system Candida albicans. The data set is described as follows: Antifungal activity against Fluconazole resistant Candida albicans isolate 17 at 169.8 uM after 48 hrs by CLSI method. It is filed as functional, organism-based. A digest of the protocol:
as §3

For data set [16], the system named is Candida parapsilosis. The data set is described as follows: Antifungal activity against Candida parapsilosis ATCC 22019 at 169.8 uM after 48 hrs by CLSI method. The data set is classed as functional, organism-based. A digest of the protocol: as §2
A further data set relates to Mus musculus. The data set is described as follows: Toxicity in mouse up to 34 umol/kg/day, ip for 3 days. It is filed as organism-based. Particulars: in vivo, 72 h.
In data set [17] the test system is Aspergillus fumigatus. The experiment in a line: Antifungal activity against Aspergillus fumigatus ATCC 204305 at 169.8 uM after 48 hrs by CLSI method. The data set is classed as functional, organism-based.
The test system of data set [18] is Trichophyton rubrum. The experiment in a line: Antifungal activity against Trichophyton rubrum ATCC MYA-4438 at 169.8 uM after 5 days by CLSI method. The data set is classed as functional, organism-based.
Data set [19] has as its system Candida albicans. The experiment in a line: Antifungal activity against Candida albicans ATCC 14053 at 168.9 uM after 48 hrs by CLSI method. It is filed as functional, organism-based.
For data set [20], the system named is Candida albicans. The experiment in a line: Antifungal activity against Candida albicans ATCC 60193 at 168.9 uM after 48 hrs by CLSI method. The data set is classed as functional, organism-based. The gist of the method:
as §1

For data set [21], the system named is Candida albicans. The experiment in a line: Antifungal activity against Candida albicans ATCC 90028 at 168.9 uM after 48 hrs by CLSI method. The data set is classed as functional, organism-based. A digest of the protocol:
as §1

A further data set concerns Cryptococcus neoformans. The data set is described as follows: Antifungal activity against Cryptococcus neoformans ATCC 90113 at 168.9 uM after 72 hrs by CLSI method. It is filed as functional, organism-based. A digest of the protocol: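 SD broth replaced RPMI because growth in RPMI was poor; other CLSI conditions were kept. Inoculum was 1.5 × 10³ CFU/ml from colonies on SD agar, checked by plating. Twofold serial dilutions (11 concentrations) in 20% DMSO-saline were tested in duplicate. OD530 was read before and after incubation at 35°C for 72 h. Percent growth gave IC50; the MIC is the lowest concentration with no detectable growth.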

Data set [22] concerns Aspergillus fumigatus. The experiment in a line: Antifungal activity against Aspergillus fumigatus ATCC 90906 at 168.9 uM after 48 hrs by CLSI method. It is filed as functional, organism-based.
Data set [23] relates to Trichophyton mentagrophytes. The data set is described as follows: Antifungal activity against Trichophyton mentagrophytes ATCC MYA-4439 at 168.9 uM after 5 days by CLSI method. It is filed as functional, organism-based.
Data set [24] concerns Trichophyton mentagrophytes. The data set is described as follows: Antifungal activity against Trichophyton mentagrophytes ATCC 9533 at 168.9 uM after 5 days by CLSI method. The data set is classed as functional, organism-based.
For data set [25], the system named is Trichophyton rubrum. The experiment in a line: Antifungal activity against Trichophyton rubrum ATCC MYA-4438 at 168.9 uM after 5 days by CLSI method. The data set is classed as functional, organism-based.
Data set [26] concerns Candida albicans. The data set is described as follows: Antifungal activity against Candida albicans ATCC 14053 at 187.7 uM after 48 hrs by CLSI method. It is filed as functional, organism-based.
The test system of data set [27] is Candida albicans. The data set is described as follows: Antifungal activity against Candida albicans ATCC 90028 at 187.7 uM after 48 hrs by CLSI method. The data set is classed as functional, organism-based. The gist of the method:
as §1

Data set [28] has as its system Pichia kudriavzevii. The experiment in a line: Antifungal activity against Candida krusei ATCC 6258 at 187.7 uM after 48 hrs by CLSI method. It is filed as functional, organism-based. A digest of the protocol: as §2
The subject of data set [29] is Candida parapsilosis. The data set is described as follows: Antifungal activity against Candida parapsilosis ATCC 22019 at 187.7 uM after 48 hrs by CLSI method. The data set is classed as functional, organism-based. A digest of the protocol:
as §2

The next data set deals with Candida tropicalis. The data set is described as follows: Antifungal activity against Candida tropicalis ATCC 750 at 187.7 uM after 48 hrs by CLSI method. It is filed as functional, organism-based. A digest of the protocol: as §2
Data set [30] relates to Aspergillus flavus. The experiment in a line: Antifungal activity against Aspergillus flavus ATCC 204304 at 187.7 uM after 48 hrs by CLSI method. It is filed as functional, organism-based.

Results on five compounds are retold here after ChEMBL document CHEMBL1275449, “Potent in vitro antifungal activities of naturally occurring acetylenic acids” (Antimicrob Agents Chemother, 2008).

The source made the active and inactive calls. The calls are words filed in the database; no cut-off is given here.

Take `CCCCCCCCCC#CCCCCC(=O)O`: the result in the data set on Candida albicans [1], in the data set with Candida albicans [2], in the data set on Candida albicans [3], in the data set on Nakaseomyces glabratus [4] and with Candida parapsilosis [5] was inactive.
As for `CC(=O)N1CCN(c2ccc(OCC3COC(Cn4ccnc4)(c4ccc(Cl)cc4Cl)O3)cc2)CC1` (centres undefined) [KETOCONAZOLE], the outcome in the data set on Candida albicans [6], with Candida albicans [7], with Nakaseomyces glabratus [8], in the data set on Pichia kudriavzevii [9], with Candida parapsilosis [10] and in the data set on Aspergillus fumigatus [11] was inactive. Moreover, the outcome in the data set with Aspergillus flavus [12], with Aspergillus niger, in the data set with Candida albicans [13] and in the data set with Candida albicans [14] was inactive.
With `CCCCCCCCCCCCC#CCCCCC(=O)O` [6-NONADECYNOIC ACID], the outcome with Candida albicans [15], in the data set on Candida parapsilosis [16], with Aspergillus fumigatus [17] and in the data set on Trichophyton rubrum [18] was inactive. Besides, in the data set on Mus musculus, the Activity result was “Non-toxic”.
Regarding `CCCCCC#CCC#CCC#CCC#CCCCC(=O)O`, the result (in the data set with Candida albicans [19]; in the data set with Candida albicans [20]; in the data set on Candida albicans [21]; with Cryptococcus neoformans; in the data set with Aspergillus fumigatus [22]; in data set [23]) was inactive. In addition, the result (in [24]; in the data set with Trichophyton rubrum [25]) was inactive.
Take `CCCCCCCCCCC#CCCCCC(=O)O`: the result with Candida albicans [26], with Candida albicans [27], in the data set with Pichia kudriavzevii [28], with Candida parapsilosis [29], with Candida tropicalis and with Aspergillus flavus [30] was inactive.
